Key:
Mus musculus [1] = species on record: Mus musculus; test: Toxicity in C57B6 DIO mouse assessed as reduction of food intake at 0.3 mg/g of food after 31 days; type: organism-based; conditions: in vivo, po, 744 h
[2] = Half life in mouse liver microsomes; type: ADME, Microsome
Mus musculus [3] = species on record: Mus musculus; test: Toxicity in C57B6 DIO mouse assessed as elevation of aspartate aminotransferase at 0.3 mg/g of food after 31 days; type: organism-based; conditions: in vivo, po, 744 h
[4] = Clearance in Sprague-Dawley rat at 2 mg/kg, iv; type: ADME, organism-based; design: dose 2 mg/kg, route intravenous; conditions: in vivo
How it was run: (§1)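 SD rats received 2 mg/kg iv in 50% DMSO/50% PEG200, or 10 mg/kg po in 2% Tween/0.5% methyl cellulose in water. PK parameters come from each route.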

[5] = Oral bioavailability in Sprague-Dawley rat at 10 mg/kg; type: ADME, organism-based; conditions: in vivo; how it was run: as §1
[6] = Half life in Beagle dog at 2 mg/kg, iv; type: ADME, organism-based, Canis lupus familiaris; design: dose 2 mg/kg, route intravenous; conditions: in vivo
How it was run: (§2)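 Male dogs were given 2 mg/kg intravenously in 50% DMSO/50% PEG200.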

[7] = AUC in Sprague-Dawley rat at 10 mg/kg, po; type: ADME, organism-based; design: dose 10 mg/kg, route oral; conditions: plasma; how it was run: as §1
[8] = Half life in C57B6 mouse at 2 mg/kg, iv; type: ADME, organism-based; design: dose 2 mg/kg, route intravenous; conditions: in vivo
How it was run: (§3)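 Male C57B6 mice. IV dose of 2 mg/kg in 50% DMSO/50% PEG200. Oral dose of 10 mg/kg in 2% Tween/0.5% methyl cellulose in water. Values are PK parameters from the iv and po arms.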

[9] = AUC in C57B6 mouse at 10 mg/kg, po; type: ADME, organism-based; design: dose 10 mg/kg, route oral; conditions: plasma; how it was run: as §3
[10] = target: T1, 11-beta-hydroxysteroid dehydrogenase type 2 (Homo sapiens, UniProt P80365); test: Inhibition of human 11beta-HSD2 expressed in CHO cells using […] as substrate incubated for 30 mins prior to substrate addition measured after 120 mins by scintillation counting analysis; type: cell-based
T1 sequence (P80365 whole entry): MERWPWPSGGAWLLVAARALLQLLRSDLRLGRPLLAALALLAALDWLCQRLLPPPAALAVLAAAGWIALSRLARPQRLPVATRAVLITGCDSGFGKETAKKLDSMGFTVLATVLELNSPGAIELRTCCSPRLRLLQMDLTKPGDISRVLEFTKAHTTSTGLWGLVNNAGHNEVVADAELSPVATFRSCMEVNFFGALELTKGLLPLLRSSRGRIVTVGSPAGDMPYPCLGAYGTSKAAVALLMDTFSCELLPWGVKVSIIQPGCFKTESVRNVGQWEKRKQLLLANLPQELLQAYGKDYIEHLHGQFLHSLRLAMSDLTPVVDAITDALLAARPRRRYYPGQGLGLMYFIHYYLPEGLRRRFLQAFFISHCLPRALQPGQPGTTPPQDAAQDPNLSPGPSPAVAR

[11] = AUC in Beagle dog at 2 mg/kg, iv; type: ADME, organism-based, Canis lupus familiaris; design: dose 2 mg/kg, route intravenous; conditions: plasma; how it was run: as §2
[12] = Tmax in C57B6 mouse at 10 mg/kg, po; type: ADME, organism-based; design: dose 10 mg/kg, route oral; conditions: in vivo; how it was run: as §3
Mus musculus [13] = species on record: Mus musculus; test: Antidiabetic activity in C57B6 DIO mouse assessed as reduction in fasting glucose level at 0.3 mg/g of food after 31 days by HPLC analysis relative to untreated control; type: functional; design: scale not given: the % may be the effect or the level left
How it was run: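 Male C57B6 mice, 5.5–7 months old, kept on a 35.5% fat diet for 4 months. Compound was mixed into food at 0.3 mg drug/g food for 31 days. Controls received diet 12492. Glucose and insulin were measured fed and fasting.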

[14] = Half life in Sprague-Dawley rat at 10 mg/kg, po; type: ADME, organism-based; design: dose 10 mg/kg, route oral; conditions: in vivo; how it was run: as §1
Mus musculus [15] = species on record: Mus musculus; test: Toxicity in C57B6 DIO mouse assessed as body weight change at 0.3 mg/g of food after 31 days relative to untreated control; type: organism-based; conditions: in vivo, po, 744 h
[16] = Oral bioavailability in Beagle dog at 5 mg/kg; conditions: in vivo
Mus musculus [17] = test: Ex vivo inhibition of 11beta-HSD1 in C57B16 mouse epididymal fat assessed as conversion of [3H]-cortisone to [3H]-cortisol at 10 mg/kg, po after 5 hrs by HPLC analysis relative to vehicle-treated control; type: functional
How it was run: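 Mice were dosed orally at 10 mg/kg. Epididymal fat was collected 5 h after dosing for the ex vivo readout.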

[18] = Clearance in Beagle dog at 2 mg/kg, iv; type: ADME, organism-based, Canis lupus familiaris; design: dose 2 mg/kg, route intravenous; conditions: in vivo; how it was run: as §2
[19] = Clearance in C57B6 mouse at 2 mg/kg, iv; type: ADME, organism-based; design: dose 2 mg/kg, route intravenous; conditions: in vivo; how it was run: as §3
Salmonella typhimurium = test: Genotoxicity in Salmonella typhimurium by Ames test; type: toxicity, organism-based; conditions: salmonella enterica subsp. enterica serovar typhimurium
[20] = Volume of distribution at steady state in C57B6 mouse at 2 mg/kg, iv; type: ADME, organism-based; design: dose 2 mg/kg, route intravenous; conditions: in vivo, read-out: Vdss; how it was run: as §3
[21] = target: Voltage-gated inwardly rectifying potassium channel KCNH2 (Homo sapiens, UniProt Q12809); test: Activity at human ERG at 33 uM
Rattus norvegicus = test: Toxicity in rat at 200 to 2000 mg/kg; type: organism-based; design: dose 200-2000 mg/kg; conditions: in vivo
How it was run: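 14-day safety assessment and metabolism study in rats at 200, 600 and 2000 mg/kg.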

[22] = Tmax in Sprague-Dawley rat at 10 mg/kg, po; type: ADME, organism-based; design: dose 10 mg/kg, route oral; conditions: in vivo; how it was run: as §1
[23] = target: 11-beta-hydroxysteroid dehydrogenase 1 (Homo sapiens, UniProt P28845); test: Inhibition of human 11beta-HSD1 expressed in CHO cells using cortisone as substrate incubated for 30 mins prior to substrate addition measured after 120 mins by chemiluminescence assay
[24] = target: 11-beta-hydroxysteroid dehydrogenase 1 (Mus musculus, UniProt P50172); test: Inhibition of mouse 11beta-HSD1 expressed in CHO cells […] incubated for 30 mins prior to substrate addition measured after 120 mins by chemiluminescence assay in presence of 10% human serum; type: cell-based
How it was run: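 Cell-based assay with 10% (v/v) human serum in the culture medium. Run in duplicate, with 11-point 2-fold dilutions giving the IC50. Lower threshold was 10 nM.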

[25] = Tmax in Beagle dog at 5 mg/kg, po; conditions: in vivo

Chain of 11-beta-hydroxysteroid dehydrogenase 1 (Mus musculus, UniProt P50172) (P50172 whole entry): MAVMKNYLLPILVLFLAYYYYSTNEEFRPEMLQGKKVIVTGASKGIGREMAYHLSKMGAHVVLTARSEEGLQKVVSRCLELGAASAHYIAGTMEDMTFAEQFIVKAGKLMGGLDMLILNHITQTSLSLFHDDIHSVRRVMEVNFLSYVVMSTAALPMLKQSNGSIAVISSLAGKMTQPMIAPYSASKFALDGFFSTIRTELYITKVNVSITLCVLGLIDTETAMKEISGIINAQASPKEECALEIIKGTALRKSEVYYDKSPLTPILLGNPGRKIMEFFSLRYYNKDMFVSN
Chain of 11-beta-hydroxysteroid dehydrogenase 1 (Homo sapiens, UniProt P28845) (P28845 whole entry): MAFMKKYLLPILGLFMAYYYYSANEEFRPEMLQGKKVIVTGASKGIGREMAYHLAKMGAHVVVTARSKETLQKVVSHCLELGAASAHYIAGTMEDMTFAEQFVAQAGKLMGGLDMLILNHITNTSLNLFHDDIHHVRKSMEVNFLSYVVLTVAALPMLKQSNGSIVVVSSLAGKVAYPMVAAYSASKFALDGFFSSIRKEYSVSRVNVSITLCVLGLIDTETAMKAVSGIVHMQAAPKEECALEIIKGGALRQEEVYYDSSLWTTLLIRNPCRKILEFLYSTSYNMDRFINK
Chain of Voltage-gated inwardly rectifying potassium channel KCNH2 (Q12809 whole entry): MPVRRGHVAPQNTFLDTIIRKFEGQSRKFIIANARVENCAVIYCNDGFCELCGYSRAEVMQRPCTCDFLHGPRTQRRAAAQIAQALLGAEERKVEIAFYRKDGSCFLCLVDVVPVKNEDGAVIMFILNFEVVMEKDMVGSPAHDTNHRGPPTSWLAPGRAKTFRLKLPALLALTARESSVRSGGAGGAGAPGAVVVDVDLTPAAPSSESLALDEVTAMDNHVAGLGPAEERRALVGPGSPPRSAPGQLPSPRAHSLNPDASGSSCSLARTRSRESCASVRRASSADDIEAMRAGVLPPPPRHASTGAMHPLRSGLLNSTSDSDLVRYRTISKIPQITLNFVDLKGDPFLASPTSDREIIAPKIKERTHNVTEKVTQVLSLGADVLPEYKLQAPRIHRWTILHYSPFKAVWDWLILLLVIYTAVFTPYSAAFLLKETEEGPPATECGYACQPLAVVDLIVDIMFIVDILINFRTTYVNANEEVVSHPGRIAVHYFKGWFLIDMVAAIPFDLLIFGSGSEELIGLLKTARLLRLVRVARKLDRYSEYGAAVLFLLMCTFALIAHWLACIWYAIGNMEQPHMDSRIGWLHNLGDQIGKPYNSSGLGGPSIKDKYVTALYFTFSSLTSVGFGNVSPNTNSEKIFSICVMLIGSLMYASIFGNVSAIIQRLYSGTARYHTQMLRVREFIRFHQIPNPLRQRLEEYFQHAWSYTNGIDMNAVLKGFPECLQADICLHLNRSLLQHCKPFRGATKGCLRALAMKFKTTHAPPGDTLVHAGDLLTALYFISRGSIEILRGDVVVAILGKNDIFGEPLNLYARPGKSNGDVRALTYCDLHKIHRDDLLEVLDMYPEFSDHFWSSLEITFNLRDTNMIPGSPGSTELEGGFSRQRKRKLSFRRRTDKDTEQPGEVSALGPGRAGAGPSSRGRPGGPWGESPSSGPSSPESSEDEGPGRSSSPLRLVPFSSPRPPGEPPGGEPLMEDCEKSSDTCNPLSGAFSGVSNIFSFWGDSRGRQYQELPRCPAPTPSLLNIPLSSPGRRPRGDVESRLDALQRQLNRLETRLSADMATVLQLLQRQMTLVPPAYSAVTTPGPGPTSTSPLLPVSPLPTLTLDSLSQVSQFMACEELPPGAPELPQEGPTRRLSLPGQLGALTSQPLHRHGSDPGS

SMILES: C[C@@H]1CN(c2ccc(F)cc2C(F)(F)F)CCN1S(=O)(=O)c1ccc([C@@](O)(C(N)=O)C(F)(F)F)s1
- Activity (Mus musculus [1]): Non-toxic
- half-life [2]: > 0.5 h
- Activity (Mus musculus [3]): Non-toxic
- clearance [4]: 8 mL/min/kg
- bioavailability [5]: 61%
- half-life [6]: 20.3 h
- AUC [7]: 6540 ng·h/mL
- half-life [8]: 6.1 h
- AUC [9]: 11700 ng·h/mL
- IC50 [10]: > 100000 nM
- AUC [11]: 32400 ng·h/mL
- Tmax [12]: 2 h
- Activity (Mus musculus [13]): 15%
- half-life [14]: 3.3 h
- Activity (Mus musculus [15]): Non-toxic
- bioavailability [16]: 54%
- inhibition in vivo at 10 mg/kg (Mus musculus [17]): 75%
- clearance [18]: 1 mL/min/kg
- clearance [19]: 9 mL/min/kg
- Activity (Salmonella typhimurium): Non-toxic
- Vd [20]: 4.2 L/kg
- Activity [21]: Not Active
- Activity (Rattus norvegicus): Non-toxic
- Tmax [22]: 1.8 h
- IC50 [23]: 10 nM
- IC50 [24]: 10 nM
- Tmax [25]: 2.8 h
